Test results from the EternaBench riboswitch data.

Test system: MS2 coat protein
Test: apparent Kd, MS2 coat protein; higher = weaker binding; RNA-MaP array
Outline: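 For each design, the apparent Kd is the median of binding-curve fits across its clusters. Designs measured on fewer than 10 clusters were dropped. The RNAs were transcribed from sequenced DNA templates on an Illumina sequencing chip and incubated at room temperature, with or without input ligand, with fluorescently labeled MS2 coat protein at 1.5 nM to 3 μM.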

[1] = designed as: ON switch for flavin mononucleotide, no ligand
[2] = ligand present: flavin mononucleotide, designed as: ON switch for flavin mononucleotide
[3] = designed as: OFF switch for flavin mononucleotide, no ligand
[4] = ligand present: flavin mononucleotide, designed as: OFF switch for flavin mononucleotide
[5] = designed as: ON switch for tryptophan, no ligand
[6] = ligand present: tryptophan, designed as: ON switch for tryptophan
[7] = designed as: OFF switch for theophylline, no ligand
[8] = ligand present: theophylline, designed as: OFF switch for theophylline

Sequence	apparent Kd [1] [nM]	apparent Kd [2] [nM]	apparent Kd [3] [nM]	apparent Kd [4] [nM]	other results
AUGAGUGGCCUGACAUGAGGAUCACCCAUGUCAAAUAAUGCAAGAAGGGACCUUUAUUCAAGGUGUCAGGAUAUUGAUUAAACC	15.8	12.9	–	–	–
AUGUUCGAACAUGAGGAUCACCCAUGUGAACCUCAUAAACGUAGAAGGCGACCGAGUUUAUGGGUCGAGGAUAUACCUCGAGAA	–	–	334	554	–
GGAAGUGUCUAGGAUAUCCUUCGAUCUAUGGCAGGAGAAGGAGAUACAUGAGGAUCACCCAUGUAGGUACGGGC	–	–	7.1	6.75	–
AGACCCAGAGGAUAUAACACAUGUAACAUGAGGAUCACCCAUGUGUCUAGUAGACACUUGUUAGAAGGCAGGCAUG	–	–	83.2	54.5	–
UGUUGCAGCCACAUGAGGAUCACCCAUGUGCUCAGGAUCGUUGAGGAUAUCGAGGUAGGGUCAGCCGAGAAGGCAAGGGUCGCG	10.5	8.64	–	–	–
ACCUAGAGAUAGAAGGUUUAUAUGACCCUACAUGAGGAUCACCCAUGUUGUGGUAUUAUUCGUGAAAAGGAUAUAUCCCGUGAC	7.6	7.52	–	–	–
AGGAACGUAGAGAAGGGAUCAAUUCGGUACAUGAGGAUCACCCAUGUGAUGGCCAAACUUCGAAAUCAGGAUAUCUCAUAAUAC	18.4	14.2	–	–	–
UUUUACAUGAGGAUCACCCAUGUGCGGCGCCGAGGACCGGUACGGCCGCCACUCGCAUGGGCAUGCCGCGAUAUCAUUCCUGAAC	–	–	–	–	apparent Kd [5]: 96.2 nM; apparent Kd [6]: 103 nM
ACAAGGCUUACAGGAUAUGUGCGUCAUACAAAACAUGAGGAUCACCCAUGUGCCCCAGCGUCUUCACAGAAGGGUACAAGCGUU	26.6	12.4	–	–	–
AUCACAUGAGGAUCACCCAUGUUAGGUAGAUGCAGUAAAGUCUAGGAUAUAAGCUUGUGAAGUAGUUAGAAGGAGACACAUGAG	–	–	22.9	18.3	–
GAUCGCAUCGUGAGGAUAUGAAAUGCCACUCAAAUACAGAAGGCACAUGAGGAUCACCCAUGUCUAGACAAGAG	–	–	25.9	64.9	–
CUAGGUCAGCUAGGAUAUACUUCUUGCAUGGAUGUAGAAGGAGCGAUAAGAUCUACAUGAGGAUCACCCAUGUUACUUAGGGUG	–	–	290	131	–
GUGCUGAAUACGUAGGAUAUAGUGUGUGCGACAUGAGGAUCACCCAUGUAAAUUGCCCAUCAGAGCUAGAAGGACGAAUCUUCGUG	15.5	8.78	–	–	–
ACAUGAGGAUCACCCAUGUACCAAGAACAUUGAUGCCUCCGAGAGGAUAUUUGCGGUAUAACACUAAAGAAGGCUCUACAAGUA	–	–	7.95	7.31	–
CCAAGCAUAAUAGAUACCAGUCGUAUACCUCCAACAUGAGGAUCACCCAUGUGCUCAGUUGACCCUUGGCAGCUAUGCCUAUAGA	–	–	–	–	apparent Kd (designed as: ON switch for theophylline, no ligand): 39.6 nM; apparent Kd (ligand present: theophylline, designed as: ON switch for theophylline): 25.8 nM
AUAAAACGAGUGCAGGAUAUUCCGUCGCGCACAUGAGGAUCACCCAUGUCAAUUGGGCAUCGUACGAAGAAGGGCAAAUACCAGCG	116	76.4	–	–	–
AAGCGCAAAGGAUAUAGCCGAUCCAACAUGAGGAUCACCCAUGUGACUUCCGACAUCAAGCUAGAAGGUUGAUGCA	–	–	47.6	41	–
UACUUCACGAUACAGGAUAUACGUAAGUUCACAUGAGGAUCACCCAUGUUAGCACACCAACUCAUGUAGAAGGGUAUCCCUAUAUA	30.4	13.1	–	–	–
GAUGGAAUAAGAGAUACCAGACACAAUUUAGCAUGUAUAUACAUGAGGAUCACCCAUGUAGUCCCUUGGCAGCUCUGGUUAGUGU	–	–	–	–	apparent Kd [7]: 26.5 nM; apparent Kd [8]: 26.7 nM
GCGGGUUACCCAGAAUGAGAAACAUGAGGAUCACCCAUGUAGAAGGAUAUAGAGUCUUGGUCUGCCUAGAAGGUCUAUAAUUGA	–	–	20.5	19.9	–
ACUCGGCAUCAUGAUACCAGAGAGCCCGAGAUGCCUUAACACAUGAGGAUCACCCAUGUACUCCCUUGGCAGCAUCAUGCACUAU	–	–	–	–	apparent Kd [7]: 19.4 nM; apparent Kd [8]: 24.4 nM
AUUCCAAUAGGAUAUACAUGAGGAUCACCCAUGUGAUGAGCCCGUAAGACAGACGUCAGUAGAAGGAUUAGGAA	–	–	24.5	31.7	–
UGGAACAGUGUAAGGAUAUGGUACAAAAUAAACUCCCAGAAGGUACAUGAGGAUCACCCAUGUUAAUAAGACAA	–	–	13.7	13.6	–
AAGCUGGAGAAUACAUGAGGAUCACCCAUGUGGCUUCAUGCCUAGGAUAUUAGUGUGCAGAACUGUAAGAAGGAGGAUCUUUAA	–	–	10.3	8.56	–
UAGGUACAUGAGGAUCACCCAUGUCCUAUUACUACAGGAUAUAGCGUGCCUAGAUGGGUGCUAGAAGGGUAGAUCU	20.7	9.13	–	–	–
UGAAUGCACCAGAAGGCUGGAAGAGUAUUUAACAGAGGAUAUGGAACAUAAAGAUCACAUGAGGAUCACCCAUGUACACAUAAC	34.5	11.1	–	–	–
UGCCCUACAUGAGGAUCACCCAUGUACAUAACAUGAGUGCGCAGAAGGUAUGCGUUGAAGAGCCAUAAGGAUAUGCAAACCGUC	114	71.1	–	–	–
GGUCCGACAACAGGAUAUGUCAUACGCUAAUGAACAGAAGGGUUACAUGAGGAUCACCCAUGUGCUUACACAUGCUCCGGAGCA	10.8	17.1	–	–	–

Sequence	apparent Kd [1] [nM]	apparent Kd [2] [nM]	apparent Kd [3] [nM]	apparent Kd [4] [nM]	other results
AAUAAACGAGGAUAUACAGAUCAAGAUUAUCUAGUGAUCCUACAUGAGGAUCACCCAUGUAGAAGGCGAGAACA	–	–	51.1	66.7	–
CGACUGAAUAGGCAGUACACAUGAGGAUCACCCAUGUUAGCAAGAAGGCAAGAGCCAGCGGAGCUUGAGGAUAUUGAAGAUCUC	27.2	27.4	–	–	–
AUGCUUAAAAUGCUCAAACAUGAGGAUCACCCAUGUGAGGUCAAGGAUAUUAUUUAACUUGUUUAUAAGAAGGUGACCGAAUGA	61.1	18.7	–	–	–
UAGAAGAACAUGCGGGCUCCGGACGGUGAUACCAGAUCGAAAAGGAUCCCUUGGCAGCACUGCACAUGAGGAUCACCCAUGUGCA	–	–	–	–	apparent Kd [7]: 9.2 nM; apparent Kd [8]: 15.8 nM
CAAAUAUAGUCAGGAUAUGUUCGAAAGGGUGCACAUGAGGAUCACCCAUGUCAUAAGACACUAGCACAGAAGGGACCCGAGAGA	–	–	149	141	–
UCAUACAUGAGGAUCACCCAUGUUCGUGGGCGAGGACCGGUACGGCCGCCACUCGUACUAACGGUUUCUUAAACUUCCUUUCGAG	–	–	–	–	apparent Kd [5]: 25.6 nM; apparent Kd [6]: 17.2 nM
GCAGUAAGAGAGGAUAUGAUGGACGCAAGGGCGUCAGAAGGCUCUACAUGAGGAUCACCCAUGUGAAGUUCAUA	–	–	6.12	6.52	–
UAAAUUCGAGGAUAUACGAGCCUCUUGAGCUGCCACGAAGCACAUGAGGAUCACCCAUGUAGAAGGCGACGGAU	–	–	12.2	19.9	–
UCAGCUAGACAGGAUAUAGAGAAUCAAGAACAGCUAGAAGGGUCAACAUGAGGAUCACCCAUGUGGUGGUACUG	–	–	477	445	–
AACUAACAUAGUUAACAACAUGAGGAUCACCCAUGUCGCAUGUAGGAUAUGGUAGAGGACACAACCCAGAAGGACAUAACAUAA	41.9	22.9	–	–	–
UAACAUGAGGAUCACCCAUGUACGAAGAGGGAAAGAAAAGUCAAGGAUAUGCGGAUUUAACUAGCGCAGAAGGUGAUCUAAGUU	230	114	–	–	–
AUUCAUCUCUAGAAGGGACUGCACAAAACACAGAAUUCUUACAUGAGGAUCACCCAUGUUGUGGGUCAGGAUAUAGGCAGGCCA	25.3	20.1	–	–	–
CGACGUCACGUGAGGAUAUGAUUGCUGCAAAUCAGUCAGAAGGCACAUGAGGAUCACCCAUGUCACCAAUACGA	–	–	7.15	10.3	–
AUUAGCAUCCAAGGAUAUCAGUUGGCCCGCAGGUGAGAAGGUGGAUUCUGGGCGCCGCGUGGGACACAUGAGGAUCACCCAUGU	–	–	30.3	26	–
UCGCGCUAAGGAUAUACUAUAAGCCACAUGAGGAUCACCCAUGUUAUAUACAUGUCCUCGGUAGAAGGUAGCCGGA	–	–	48.6	50.2	–
CUAACCACAAUAGGAUAUCGGGCUCGUUUCAUUGCUGCAAAACAUGAGGAUCACCCAUGUCCGUCCGAGAAGGAUUGUAAGAAU	92.1	14.8	–	–	–
GGGUGACAUGAGGAUCACCCAUGUCAGGAUAUGGACUCGAAAUUAGGUAUGAAUCACGCCAGAAGGGACCGGGC	–	–	55	44	–
AACAUGGAUCAAGGAUAUGCAAAGCGCUCGAUAAACAUGAGGAUCACCCAUGUGGCAGUCACAACGCAGAAGGUGACUAUAAUA	29.9	19.3	–	–	–
GUACGGUGAGGAUAUCGUUAAGAUGUGGACAGGCCUACAUACGAGAAGGCACAUGAGGAUCACCCAUGUUCAUA	–	–	21.5	18.8	–
CGAACGGGCCACACUACAUGAGGAUCACCCAUGUUCGAAGAUAGAAGGUGUAGCUGGCCUCGUUACAAGGAUAUAUCUUAUACC	–	–	29.2	27.4	–
UAAGCGUUAGGAUAUACAAAACGAAGAAAGUGAUUCAGAAUACAUGAGGAUCACCCAUGUAGAAGGAACGGGUA	–	–	17.7	24.2	–
CUCUAUCAGCAAGGAUAUGGGAGGUGUCGAGUUCCAGAAGGUGCACAUGAGACAUGAGGAUCACCCAUGUUGUGUAGUCCUCGA	–	–	10.8	26.5	–
AGUCAAGAGUAGAAGGGUGGAAAUUCGGUCGACACAGGAUAUACUUCAGGAGCCAGAAGACAAUAACAUGAGGAUCACCCAUGU	14.1	9.27	–	–	–
UCAAGCGAAGGAUAUACAUGAGGAUCACCCAUGUUGGCUAGAAUGAAAGACGGAUUAUGUAGAAGGUCGUGUGC	–	–	20.3	17.6	–
GCACGACAUGAGGAUCACCCAUGUGAGGAUAUACUACAUCAGGAACACGCUAUGCACGGUAGAAGGCACGGGAG	–	–	16.4	15.6	–
UUGCAAGUAGGAUAUAGUAGCGAAUACAUGAGGAUCACCCAUGUAGCCAGUGUAUUGCUUCUAGAAGGACUUCUCC	–	–	29.3	34.9	–
CCUGUAGACCCGACAUGAGGAUCACCCAUGUGUAGUUAUGGUAGAAGGUCGUACUGAACACACUCGAAGGAUAUACCCUUAUAC	13.9	13.3	–	–	–
